Measured values: ChEMBL document CHEMBL1147067, “Inhibitors of metabolism rescue cell death in Huntington's disease models” (Proc Natl Acad Sci U S A, 2007)
Activity calls are given as the source filed them. No cut-off for these calls is given here.

Tests used:
Rattus norvegicus [1] = species: Rattus norvegicus; assay: Cell death rescue in rat striatal neuronal N548 mutant cells at 10 uM after 2 days by calcein acetoxymethyl ester assay in presence of LY-294002; assay type: functional
Rattus norvegicus [2] = species: Rattus norvegicus; assay: Cell death rescue in rat striatal neuronal N548 mutant cells at 10 uM after 2 days by calcein acetoxymethyl ester assay in presence of U0126; assay type: functional
Drosophila [3] = assay: Cell death rescue of neuronal cells in drosophila Huntington's disease model; assay type: functional, organism-based
Outline: (§1)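 Flies of Drosophila HD strain 8534, which express human htt 1–170 with 120Q in the eye, were fed compound mixed into food (renewed every 2 days) or vehicle (0.1% DMSO) at 25°C. Rhabdomeres per ommatidium were counted by the pseudopupil technique at 9 days post-eclosion, blinded, with equal numbers of males and females. 8–10 flies per treatment, 35 ommatidia each; Student's t test.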

[4] = Toxicity in rat striatal neuronal N548 mutant cells; details: read-out: TC50 (the source's name)
Rattus norvegicus [5] = species: Rattus norvegicus; assay: Cell death rescue in rat striatal neuronal N548 mutant cells by calcein acetoxymethyl ester assay; assay type: functional
Outline: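 N548 mutant cells in serum-deprived medium (0.5% FCS, 39°C) were treated across a dose range. Viability was read by calcein acetoxymethyl ester fluorescence and expressed as fold increase over DMSO-treated cells. Triplicate wells, mean ± SD.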

Rattus norvegicus [6] = species: Rattus norvegicus; assay: Cell death rescue in rat striatal neuronal N548 mutant cells analysed every day for 7 days at 10 uM by trypan blue dye-exclusion assay; assay type: functional
Outline: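 Death was induced in N548 mutant cells by switching to 0.5% FCS medium at 39°C, with compound or DMSO present. Viability was measured daily for 7 days by automated trypan blue (0.4%) dye exclusion, counting at least 200 cells per sample and reporting % trypan blue-negative cells. Two independent experiments were run, each in duplicate.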

[7] = Decrease in htt expression in rat striatal neuron N548 mutant cells assessed as visible htt aggregation after 12 hrs by Western blotting; assay type: functional; parameters: scale not given: the % may be the effect or the level left
[8] = Cell death rescue in rat striatal neuron N548 mutant cells; assay type: functional
Caenorhabditis elegans [9] = assay: Toxicity in Caenorhabditis elegans Huntington's disease model; assay type: organism-based; details: for TC50: caenorhabditis elegans, in vivo
Drosophila [10] = assay: Toxicity in drosophila Huntington's disease model; assay type: organism-based; details: in vivo
Caenorhabditis elegans [11] = assay: Cell death rescue of ASH neuronal cells in Caenorhabditis elegans Huntington's disease model; assay type: functional, organism-based
Outline: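 pqe-1;Htn-Q150 C. elegans L1 larvae, which express human htt 1–171 with 150Q in ASH neurons, were kept at 15°C in liquid S medium with E. coli OP50 and compound or DMSO (1.5%). A starvation variant used L1-arrested larvae without food at 25°C. ASH survival was scored as GFP fluorescence in live animals, 100 neurons in more than 50 animals per treatment per time point.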

Drosophila [12] = assay: Decrease in rhabdomere degeneration in Drosophila photoreceptor assessed as number of rhabdomeres per ommatidium at day 9; assay type: functional, organism-based; outline: as §1
Rattus norvegicus [13] = species: Rattus norvegicus; assay: Suppression of cell death in rat striatal neuronal N548 mutant cells assessed as suppression of caspase 3 activation by Western blotting; assay type: functional
Outline: (§2)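 Serum-deprived N548 mutant cells (0.5% FCS, 39°C) were treated with compound or DMSO. Cleaved active caspase 3 and caspase 7 fragments were detected by Western blotting, with tubulin as loading control.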

Rattus norvegicus [14] = species: Rattus norvegicus; assay: Suppression of cell death in rat striatal neuronal N548 mutant cells assessed as suppression of caspase 7 activation by Western blotting; assay type: functional; outline: as §2
Rattus norvegicus [15] = species: Rattus norvegicus; assay: Decrease in ATP levels in rat striatal neuronal N548 mutant cells after 8 hrs in serum-deprived medium by luminescence-based assay in presence of glucose; assay type: functional
Outline: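 N548 mutant cells were plated at 10^5 cells per 60-mm dish, treated, and after 8 h in serum-deprived medium were lysed. Total ATP was measured by luciferase luminescence (12 s integration), normalized to cell number, and expressed relative to untreated cells at 0 h (100%). Triplicate, mean ± SD.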

Rattus norvegicus [16] = species: Rattus norvegicus; assay: Activation of ERK in rat striatal neuronal N548 mutant cells at 10 uM by Western blotting
Outline: (§3)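 N548 mutant htt-expressing striatal cells were treated with compound or vehicle (0.1% DMSO) in serum-deprived medium (0.5% FCS, 39°C) or in 10% serum medium. Lysates were Western blotted with phospho-specific antibodies against AKT Ser473, AKT Thr308 and ERK Thr202/Tyr204. Total AKT, total ERK and tubulin served as controls. The concentration series was read at 8 h.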

Rattus norvegicus [17] = species: Rattus norvegicus; assay: Activation of AKT in rat striatal neuronal N548 mutant cells at 10 uM by Western blotting; outline: as §3
[18] = target: Tyrosine-protein kinase JAK2 (Rattus norvegicus) (UniProt Q62689); assay: Activation of JAK2 in rat striatal neuronal N548 mutant cells
Rattus norvegicus [19] = species: Rattus norvegicus; assay: Activation of NF-kappaB in rat striatal neuronal N548 mutant cells
[20] = target: MAP kinase p38 (Homo sapiens) (UniProt O15264+Q15759+Q16539+P53778); assay: Activation of p38 MAPK in rat striatal neuronal N548 mutant cells
[21] = target: Glycogen synthase kinase-3 alpha (Rattus norvegicus) (UniProt P18265); assay: Activation of GSKalpha in rat striatal neuronal N548 mutant cells
[22] = target: Glycogen synthase kinase-3 beta (Rattus norvegicus) (UniProt P18266); assay: Activation of GSKbeta in rat striatal neuronal N548 mutant cells
Rattus norvegicus [23] = species: Rattus norvegicus; assay: Activation of ERK in rat striatal neuronal N548 mutant cells after 8 hrs by Western blotting; outline: as §3
Rattus norvegicus [24] = species: Rattus norvegicus; assay: Activation of AKT in rat striatal neuronal N548 mutant cells after 8 hrs by Western blotting; outline: as §3
Rattus norvegicus [25] = species: Rattus norvegicus; assay: Activation of ERK in rat striatal neuronal N548 mutant cells at 50 uM by Western blotting; outline: as §3
Rattus norvegicus [26] = species: Rattus norvegicus; assay: Activation of AKT in rat striatal neuronal N548 mutant cells at 50 uM by Western blotting; outline: as §3
Rattus norvegicus [27] = species: Rattus norvegicus; assay: Activation of AKT in DNA-deficient rat striatal neuronal N548 mutant cells at 10 uM after 6 hrs by Western blotting
Rattus norvegicus [28] = species: Rattus norvegicus; assay: Cell death rescue in DNA-deficient rat striatal neuronal N548 mutant cells at 10 uM; assay type: functional
[29] = Cell death rescue in rat striatal neuron N548 mutant cells relative to rotenone; assay type: functional
Rattus norvegicus [30] = species: Rattus norvegicus; assay: Activation of ERK in […] rat striatal neuronal N548 mutant cells at 10 uM after 6 hrs by Western blotting; details: 50 uM, in the assay text read “50 uM” for “10 uM”
Outline: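 N548 mutant htt-expressing striatal cells were exposed to compound or vehicle (0.1% DMSO) in serum-deprived medium (0.5% FCS, 39°C). Lysates were analysed by Western blotting with a phospho-specific antibody against threonine 202/tyrosine 204 ERK. Total ERK and tubulin served as controls.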

Sequence of Glycogen synthase kinase-3 alpha (Rattus norvegicus) (P18265 whole entry): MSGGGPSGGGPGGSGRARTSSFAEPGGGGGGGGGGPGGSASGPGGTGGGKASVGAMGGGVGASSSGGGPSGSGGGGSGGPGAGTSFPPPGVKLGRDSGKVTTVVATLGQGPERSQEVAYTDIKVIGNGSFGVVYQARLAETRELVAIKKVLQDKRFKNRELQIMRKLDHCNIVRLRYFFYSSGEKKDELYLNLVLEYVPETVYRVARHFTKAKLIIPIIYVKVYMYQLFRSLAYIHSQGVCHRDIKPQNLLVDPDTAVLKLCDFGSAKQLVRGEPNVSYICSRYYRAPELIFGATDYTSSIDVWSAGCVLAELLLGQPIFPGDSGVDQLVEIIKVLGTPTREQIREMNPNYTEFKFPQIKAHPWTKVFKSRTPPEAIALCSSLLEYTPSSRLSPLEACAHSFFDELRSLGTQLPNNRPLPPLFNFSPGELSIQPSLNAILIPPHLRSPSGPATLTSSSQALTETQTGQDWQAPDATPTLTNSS
Sequence of Glycogen synthase kinase-3 beta (Rattus norvegicus) (P18266 whole entry, looked up): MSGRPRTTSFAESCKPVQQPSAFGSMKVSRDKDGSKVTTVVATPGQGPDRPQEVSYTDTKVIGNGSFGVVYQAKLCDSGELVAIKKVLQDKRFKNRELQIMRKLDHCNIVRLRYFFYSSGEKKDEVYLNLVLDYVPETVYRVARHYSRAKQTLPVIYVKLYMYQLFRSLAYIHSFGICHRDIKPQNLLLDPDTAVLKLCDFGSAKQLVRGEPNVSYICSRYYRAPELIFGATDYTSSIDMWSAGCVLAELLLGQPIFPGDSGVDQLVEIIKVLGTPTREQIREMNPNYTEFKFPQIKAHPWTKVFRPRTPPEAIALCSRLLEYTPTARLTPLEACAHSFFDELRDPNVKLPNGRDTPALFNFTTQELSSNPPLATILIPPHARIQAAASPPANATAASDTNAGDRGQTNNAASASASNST
Sequence of Tyrosine-protein kinase JAK2 (Rattus norvegicus) (Q62689 whole entry): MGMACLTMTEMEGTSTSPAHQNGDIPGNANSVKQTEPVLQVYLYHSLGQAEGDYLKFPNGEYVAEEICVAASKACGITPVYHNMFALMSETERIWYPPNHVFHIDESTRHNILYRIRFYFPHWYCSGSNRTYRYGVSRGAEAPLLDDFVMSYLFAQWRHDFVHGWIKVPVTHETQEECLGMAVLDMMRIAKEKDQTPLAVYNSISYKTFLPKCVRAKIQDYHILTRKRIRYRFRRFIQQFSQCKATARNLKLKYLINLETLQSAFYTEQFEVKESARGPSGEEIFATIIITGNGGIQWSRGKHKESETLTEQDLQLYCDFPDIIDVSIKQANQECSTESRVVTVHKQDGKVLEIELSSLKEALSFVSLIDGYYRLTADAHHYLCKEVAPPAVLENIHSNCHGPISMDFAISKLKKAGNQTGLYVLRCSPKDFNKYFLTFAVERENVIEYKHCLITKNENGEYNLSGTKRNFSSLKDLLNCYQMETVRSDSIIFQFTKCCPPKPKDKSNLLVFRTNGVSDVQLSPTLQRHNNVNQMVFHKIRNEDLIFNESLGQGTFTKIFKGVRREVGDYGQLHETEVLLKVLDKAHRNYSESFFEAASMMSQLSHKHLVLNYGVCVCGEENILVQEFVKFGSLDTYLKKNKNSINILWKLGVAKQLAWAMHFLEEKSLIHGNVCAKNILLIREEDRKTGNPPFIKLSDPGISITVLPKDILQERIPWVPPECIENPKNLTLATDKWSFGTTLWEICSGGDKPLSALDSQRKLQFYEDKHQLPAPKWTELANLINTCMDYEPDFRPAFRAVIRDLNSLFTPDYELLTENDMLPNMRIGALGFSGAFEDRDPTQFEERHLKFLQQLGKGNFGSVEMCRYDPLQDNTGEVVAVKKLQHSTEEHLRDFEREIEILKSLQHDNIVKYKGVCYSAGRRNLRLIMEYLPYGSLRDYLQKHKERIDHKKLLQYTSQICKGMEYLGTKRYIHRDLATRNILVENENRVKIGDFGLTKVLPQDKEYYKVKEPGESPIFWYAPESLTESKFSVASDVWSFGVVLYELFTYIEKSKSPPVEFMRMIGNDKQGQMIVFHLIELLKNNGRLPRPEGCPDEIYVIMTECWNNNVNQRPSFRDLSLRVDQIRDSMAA

C=C(C)[C@H]1Cc2c(ccc3c2O[C@@H]2COc4cc(OC)c(OC)cc4[C@@H]2C3=O)O1 [ROTENONE]
Activity (Rattus norvegicus [1]): inactive
Activity (Rattus norvegicus [2]): inactive
EC50 (Drosophila [3]): 10 µM
CC50 [4]: 40 µM
Activity (Rattus norvegicus [5]): Active
Activity (Rattus norvegicus [6]): Active
Activity [7]: < 1%
EC50 [8]: 0.5 µM
EC50 (Caenorhabditis elegans [9]; Caenorhabditis elegans): 2 µM
TC50 (Caenorhabditis elegans [9]): 16 µM
TC50 (Drosophila [10]): 50 µM
EC50 (Caenorhabditis elegans [11]): 2 µM
Activity (Drosophila [12]): Active
Activity (Rattus norvegicus [13]): Active
Activity (Rattus norvegicus [14]): Active
Activity (Rattus norvegicus [15]): inactive
Activity (Rattus norvegicus [16]): Active
Activity (Rattus norvegicus [17]): Active
Activity [18]: inactive
Activity (Rattus norvegicus [19]): inactive
Activity [20]: inactive
Activity [21]: inactive
Activity [22]: inactive
Activity (Rattus norvegicus [23]): Dose-dependent effect
Activity (Rattus norvegicus [24]): Dose-dependent effect
Activity (Rattus norvegicus [25]): Active
Activity (Rattus norvegicus [26]): Active
Activity (Rattus norvegicus [27]): Active
Activity (Rattus norvegicus [28]): Active

[F-].[Na+] [SODIUM FLUORIDE]
CC50 [4]: 10000 µM
Activity [29]: 0.6
EC50 [8]: 2000 µM

CC(C)(C)OC(=O)N[C@@H](CC(=O)O)C(=O)CF
Activity (Rattus norvegicus [26]): Active
Activity (Rattus norvegicus [30]): Active

O=[N+]([O-])c1ccc(O)c([N+](=O)[O-])c1 [2,4-DINITROPHENOL]
EC50 (Drosophila [3]): 1250 µM
CC50 [4]: 16000 µM
Activity [29]: 1
EC50 [8]: 200 µM
TC50 (Caenorhabditis elegans [9]): 2000 µM
TC50 (Drosophila [10]): 10000 µM
EC50 (Caenorhabditis elegans [11]): 700 µM
